ChEMBL document CHEMBL1156993, “Benzyl prolinate derivatives as novel selective KCC2 blockers” (Bioorg Med Chem Lett, 2010)
Converted amounts (≈) assume the structure as drawn. The source made the active and inactive calls. The calls are words filed in the database; no cut-off is given here.

How the values were obtained:
[1] = target: T1, Solute carrier family 12 member 5 (Rattus norvegicus, UniProt Q63633); test: Antagonist activity of rat KCC2 transporter expressed in human SK-Hep cells assessed as inhibition of N-ethylmaleimide-mediated Rb+ influx after 10 mins by atomic absorption spectroscopy; type: functional, cell-based
T1 sequence (Q63633 whole entry): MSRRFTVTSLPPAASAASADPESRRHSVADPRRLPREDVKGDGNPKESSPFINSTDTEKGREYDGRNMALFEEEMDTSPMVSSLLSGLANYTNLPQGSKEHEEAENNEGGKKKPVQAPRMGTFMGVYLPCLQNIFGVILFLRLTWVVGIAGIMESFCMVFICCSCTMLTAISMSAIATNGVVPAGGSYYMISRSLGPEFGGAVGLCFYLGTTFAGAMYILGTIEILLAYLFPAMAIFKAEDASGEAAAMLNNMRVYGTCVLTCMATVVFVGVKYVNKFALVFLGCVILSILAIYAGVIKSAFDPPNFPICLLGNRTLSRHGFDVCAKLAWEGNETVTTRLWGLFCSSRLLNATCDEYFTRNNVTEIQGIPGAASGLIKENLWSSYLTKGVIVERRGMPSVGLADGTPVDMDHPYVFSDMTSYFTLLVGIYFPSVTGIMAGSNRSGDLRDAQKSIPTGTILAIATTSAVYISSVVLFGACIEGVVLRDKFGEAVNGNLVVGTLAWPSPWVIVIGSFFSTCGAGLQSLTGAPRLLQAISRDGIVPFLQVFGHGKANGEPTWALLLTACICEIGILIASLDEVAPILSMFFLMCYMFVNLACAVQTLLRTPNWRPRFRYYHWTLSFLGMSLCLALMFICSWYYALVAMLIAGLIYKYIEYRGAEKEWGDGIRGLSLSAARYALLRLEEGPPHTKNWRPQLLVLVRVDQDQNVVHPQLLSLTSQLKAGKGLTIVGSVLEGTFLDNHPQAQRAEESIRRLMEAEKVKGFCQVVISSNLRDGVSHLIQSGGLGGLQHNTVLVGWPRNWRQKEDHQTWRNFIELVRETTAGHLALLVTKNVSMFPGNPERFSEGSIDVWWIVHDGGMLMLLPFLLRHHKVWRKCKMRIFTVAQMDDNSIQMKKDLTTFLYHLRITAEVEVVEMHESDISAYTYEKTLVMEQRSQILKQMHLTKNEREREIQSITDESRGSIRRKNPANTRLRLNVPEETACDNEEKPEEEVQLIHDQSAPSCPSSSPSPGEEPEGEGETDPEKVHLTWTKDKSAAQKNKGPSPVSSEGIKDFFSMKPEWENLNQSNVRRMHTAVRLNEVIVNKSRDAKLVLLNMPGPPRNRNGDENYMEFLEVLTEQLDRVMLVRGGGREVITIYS
Summary of the method: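 Rat KCC2 stably expressed in a selected clone. The co-transporter is activated with N-ethylmaleimide in the presence of the test compound, and Rb+ influx is started by adding 5 mM RbCl to the extracellular medium. Influx is stopped after 10 min by repeated washes. Intracellular Rb+ is measured by atomic absorption spectroscopy, and IC50 is reported.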

[2] = Antagonist activity to dog NKCC1 transporter expressed in MDCK cells assessed as inhibition of Cl- free medium-stimulated Rb+ influx at 100 uM after 45 mins by atomic absorption spectroscopy; type: functional, Canis lupus familiaris; details: for inhibition at 100 µM: Canis lupus familiaris, MDCK, 0.75 h
Summary of the method: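 MDCK cells express endogenous canine NKCC1. NKCC1 is activated by incubating the cells for 2 h in Cl−-free medium. Rb+ influx is then stimulated for 45 min by adding 20 mM RbCl to the extracellular solution. Intracellular Rb+ is quantified by atomic absorption spectroscopy, and results are given as percent inhibition.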

[3] = Intrinsic clearance in rat microsomes assessed per mg of protein; type: ADME, Microsome
[4] = Intrinsic clearance in rat hepatocytes assessed per 10^6 cells
[5] = Aqueous solubility in PBS buffer at pH 7.4; type: physicochemical
[6] = tested on: Mus musculus; test: Anticonvulsant activity in audiogenic mouse epilepsy model assessed as inhibition of sound-induced wild running phase of seizure up to 75 mg/kg, ip pretreated 5 mins before acoustic stimulation; type: functional, organism-based; parameters: dose 75 mg/kg
Summary of the method: (§1)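 Mice are pre-selected as responders in a first acoustic challenge (85 dB, 30 s). Wild running, clonic and tonic phases are scored. The next day, compound is given ip 5 min before the same stimulus. The proportion of mice protected against each of the three phases is calculated per group, with N = 10 per dose.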

[7] = tested on: Mus musculus; test: Anticonvulsant activity in audiogenic mouse epilepsy model assessed as inhibition of sound-induced clonic phase of seizure up to 75 mg/kg, ip pretreated 5 mins before acoustic stimulation; type: functional, organism-based; parameters: dose 75 mg/kg; summary of the method: as §1
[8] = tested on: Mus musculus; test: Anticonvulsant activity in audiogenic mouse epilepsy model assessed as inhibition of sound-induced tonic convulsion phase of seizure up to 75 mg/kg, ip pretreated 5 mins before acoustic stimulation; type: functional, organism-based; parameters: dose 75 mg/kg; summary of the method: as §1

Row | IC50 [1] | SMILES | further results
1 | 50 µM | CC(=O)N1CCCC1(Cc1ccccc1)C(=O)OCc1ccccc1 (single isomer, unassigned; (-)) | CL [3]: 392 µL/min/mg
2 | 0.4 µM | COC(=O)N1CCCC1(Cc1ccccc1)C(=O)OCc1ccccc1 (stereo unspecified) | 
3 | 1.3 µM | CC(=O)N1CCCC1(Cc1ccccc1)C(=O)OCc1ccc(Cl)cc1 (stereo unspecified) | 
4 | 2 µM | CCNC(=O)N1CCCC1(Cc1ccccc1)C(=O)OCc1ccccc1 (stereo unspecified) | 
5 | 100 µM | CC(=O)N1CCCC1(Cc1ccccc1)C(=O)NCc1ccccc1 (stereo unspecified) | 
6 | 2 µM | CC(=O)N1CCCC1(Cc1ccncc1)C(=O)OCc1ccccc1 (stereo unspecified) | 
7 | 0.32 µM | O=C(C1CC1)N1CCCC1(Cc1ccccc1)C(=O)OCc1ccccc1 (stereo unspecified) | 
8 | 2.5 µM | CC(=O)N1CCCC1(Cc1ccccc1)C(=O)OCc1cccc(Cl)c1 (stereo unspecified) | 
9 | 0.32 µM | CC(=O)N1CCCC1(Cc1ccccc1)C(=O)OCc1ccccc1 (single isomer, unassigned; (+)) | inhibition (INH) [2]: 14%

More lines, now with the values behind:

Row | SMILES | IC50 [1] | further results
10 | CC(=O)N1CCCC1(Cc1ccccc1)C(=O)OCC1CCCCC1 (stereo unspecified) | 63 µM | 
11 | CC(=O)N1CCCC1(Cc1ccc(C#N)cc1)C(=O)OCc1ccccc1 (stereo unspecified) | 0.16 µM | inhibition at 100 µM [2]: 31%; microsomal CLint [3]: 123 µL/min/mg; hepatocyte CLint [4]: 31 µL/min/1e6 cells; solubility [5]: 20 µg/mL (≈ 55.2 µM)
12 | CC(=O)N1CCCC1(Cc1ccccc1C#N)C(=O)OCc1ccccc1 (stereo unspecified) | 5 µM | 
13 | CC(=O)N1CCCC1(Cc1ccccc1)C(=O)OCc1ccc(S(C)(=O)=O)cc1 (stereo unspecified) | > 100 µM | 
14 | CC(=O)N1CCCC1(Cc1ccc(S(C)(=O)=O)cc1)C(=O)OCc1ccccc1 (single isomer, unassigned; (-)) | 40 µM | 
15 | CC(=O)N1CCCC1(Cc1ccc(Cl)cc1)C(=O)OCc1ccccc1 (stereo unspecified) | 0.32 µM | 
16 | CC(=O)N1CCCC1(Cc1ccc(C(F)(F)F)cc1)C(=O)OCc1ccccc1 (stereo unspecified) | 0.63 µM | inhibition at 100 µM [2]: 53%; microsomal CLint [3]: 128 µL/min/mg; hepatocyte CLint [4]: 20 µL/min/1e6 cells; solubility [5]: 2 µg/mL (≈ 4.93 µM)
17 | CC(=O)N1CCCC1(Cc1ccccc1)C(=O)O (stereo unspecified) | > 100 µM | 
18 | CC(=O)N1CCCC1(Cc1cccc(C#N)c1)C(=O)OCc1ccccc1 (stereo unspecified) | 0.32 µM | 
19 | CC(=O)N1CCCC1(Cc1cccc(S(C)(=O)=O)c1)C(=O)OCc1ccccc1 (stereo unspecified) | 0.25 µM | inhibition at 100 µM [2]: 25%; microsomal CLint [3]: 107 µL/min/mg; hepatocyte CLint [4]: 24 µL/min/1e6 cells
20 | CC(=O)N1CCCC1(CC1CCCCC1)C(=O)OCc1ccccc1 (stereo unspecified) | 1 µM | inhibition at 100 µM [2]: 39%; microsomal CLint [3]: 382 µL/min/mg; solubility [5]: 3 µg/mL (≈ 8.73 µM)
21 | COc1ccc(CC2(C(=O)OCc3ccccc3)CCCN2C(C)=O)cc1 (stereo unspecified) | 0.4 µM | inhibition at 100 µM [2]: 59%; microsomal CLint [3]: 333 µL/min/mg; hepatocyte CLint [4]: 23 µL/min/1e6 cells; solubility [5]: 10 µg/mL (≈ 27.2 µM)
22 | COc1ccc(CC2(C(=O)OCc3ccccc3)CCCN2C(C)=O)cc1C(F)(F)F (stereo unspecified) | 0.05 µM | 
23 | CC(=O)N1CCCC1(Cc1ccccc1)C(=O)OCc1ccc(C(F)(F)F)cc1 (stereo unspecified) | 5 µM | 
24 | CC(=O)N1CCCC1(Cc1ccc(S(C)(=O)=O)cc1)C(=O)OCc1ccccc1 (stereo in doubt; 13) |  | Activity [6]: inactive; Activity [7]: inactive; Activity [8]: inactive
